Experimental data: article PMC6363533 (Biochemistry, 2018)
Marks after values point to notes of the source that are not given here.

B1: KMM: His-tagged recombinant β-antithrombin double mutant, Lys125 and Arg129 mutated to Met (protein)
chain: HGSPVDICTAKPRDIPMNPMCIYRSPEKKATEDEGSEQKIPEATNRRVWELSKANSRFATTFYQHLADSKNDNDNIFLSPLSISTAFAMTKLGACNDTLQQLMEVFKFDTISEKTSDQIHFFFAMLNCMLYRKAQKSSKLVSANRLFGDKSLTFNETYQDISELVYGAKLQPLDFKENAEQSRAAINKWVSNKTEGRITDVIPSEAINELTVLVLVNTIYFKGLWKSKFSPENTRKELFYKADGESCSASMMYQEGKFRYRRVAEGTQVLELPFKGDDITMVLILPKPEKSLAKVEKELTPEVLQEWLDELEEMMLVVHMPRFRIEDGFSLKEQLQDMGLVDLFSPEKSKLPGIVAEGRDDLYVSDAFHKAFLEVNEEGSEAAASTAVVIAGRSLNPNRVTFKANRPFLVFIREVPLNTIIFMGRVANPCVK
modifications: left off: His6, C-terminal, kept
B2: MMM: His-tagged recombinant β-antithrombin triple mutant, Lys114, Lys125 and Arg129 mutated to Met (protein)
chain: HGSPVDICTAKPRDIPMNPMCIYRSPEKKATEDEGSEQKIPEATNRRVWELSKANSRFATTFYQHLADSKNDNDNIFLSPLSISTAFAMTKLGACNDTLQQLMEVFKFDTISEMTSDQIHFFFAMLNCMLYRKAQKSSKLVSANRLFGDKSLTFNETYQDISELVYGAKLQPLDFKENAEQSRAAINKWVSNKTEGRITDVIPSEAINELTVLVLVNTIYFKGLWKSKFSPENTRKELFYKADGESCSASMMYQEGKFRYRRVAEGTQVLELPFKGDDITMVLILPKPEKSLAKVEKELTPEVLQEWLDELEEMMLVVHMPRFRIEDGFSLKEQLQDMGLVDLFSPEKSKLPGIVAEGRDDLYVSDAFHKAFLEVNEEGSEAAASTAVVIAGRSLNPNRVTFKANRPFLVFIREVPLNTIIFMGRVANPCVK
modifications: left off: His6, C-terminal, kept
B3: MMR: His-tagged recombinant β-antithrombin double mutant, Lys114 and Lys125 mutated to Met (protein)
chain: HGSPVDICTAKPRDIPMNPMCIYRSPEKKATEDEGSEQKIPEATNRRVWELSKANSRFATTFYQHLADSKNDNDNIFLSPLSISTAFAMTKLGACNDTLQQLMEVFKFDTISEMTSDQIHFFFAMLNCRLYRKAQKSSKLVSANRLFGDKSLTFNETYQDISELVYGAKLQPLDFKENAEQSRAAINKWVSNKTEGRITDVIPSEAINELTVLVLVNTIYFKGLWKSKFSPENTRKELFYKADGESCSASMMYQEGKFRYRRVAEGTQVLELPFKGDDITMVLILPKPEKSLAKVEKELTPEVLQEWLDELEEMMLVVHMPRFRIEDGFSLKEQLQDMGLVDLFSPEKSKLPGIVAEGRDDLYVSDAFHKAFLEVNEEGSEAAASTAVVIAGRSLNPNRVTFKANRPFLVFIREVPLNTIIFMGRVANPCVK
modifications: left off: His6, C-terminal, kept
B4: MKM: His-tagged recombinant β-antithrombin double mutant, Lys114 and Arg129 mutated to Met (protein)
chain: HGSPVDICTAKPRDIPMNPMCIYRSPEKKATEDEGSEQKIPEATNRRVWELSKANSRFATTFYQHLADSKNDNDNIFLSPLSISTAFAMTKLGACNDTLQQLMEVFKFDTISEMTSDQIHFFFAKLNCMLYRKAQKSSKLVSANRLFGDKSLTFNETYQDISELVYGAKLQPLDFKENAEQSRAAINKWVSNKTEGRITDVIPSEAINELTVLVLVNTIYFKGLWKSKFSPENTRKELFYKADGESCSASMMYQEGKFRYRRVAEGTQVLELPFKGDDITMVLILPKPEKSLAKVEKELTPEVLQEWLDELEEMMLVVHMPRFRIEDGFSLKEQLQDMGLVDLFSPEKSKLPGIVAEGRDDLYVSDAFHKAFLEVNEEGSEAAASTAVVIAGRSLNPNRVTFKANRPFLVFIREVPLNTIIFMGRVANPCVK
modifications: left off: His6, C-terminal, kept

Key:
[1] = biological target: factor IXa (Homo sapiens, UniProt P00740); assay type: biochemical; conditions: for k−H FIXa, association rate constant of free antithrombin / k−H FIXa, fractional wild-type value (in parentheses): absence of heparin; for k−H FIXa, association rate constant of free antithrombin / k−H FIXa, fractional wild-type value (in parentheses) / kH FIXa, association rate constant of heparin-complexed antithrombin / kH FIXa, fractional wild-type value (in parentheses): 20 mM MES; for k−H FIXa, association rate constant of free antithrombin / kH FIXa, association rate constant of heparin-complexed antithrombin: 5 mM CaCl2, 0.1 % PEG 8000, pH 6.0, 25°C, ±S.E.; for k−H FIXa, fractional wild-type value (in parentheses) / kH FIXa, fractional wild-type value (in parentheses): 5 mM CaCl2, pH 6.0, 25°C; for kH FIXa, association rate constant of heparin-complexed antithrombin / kH FIXa, fractional wild-type value (in parentheses): natural pentasaccharide complex; for Heparin-activated reactivity with factor IXa, % of wild-type: saturating natural pentasaccharide, MES/Ca2+ pH 6 buffer
Chain of factor IXa (P00740 47-191 limits assumed): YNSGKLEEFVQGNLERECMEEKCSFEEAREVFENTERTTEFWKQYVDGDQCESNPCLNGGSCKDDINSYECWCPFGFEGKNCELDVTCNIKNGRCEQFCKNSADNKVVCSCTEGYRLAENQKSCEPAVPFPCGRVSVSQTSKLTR
Chain of factor IXa (P00740 227-461 limits assumed): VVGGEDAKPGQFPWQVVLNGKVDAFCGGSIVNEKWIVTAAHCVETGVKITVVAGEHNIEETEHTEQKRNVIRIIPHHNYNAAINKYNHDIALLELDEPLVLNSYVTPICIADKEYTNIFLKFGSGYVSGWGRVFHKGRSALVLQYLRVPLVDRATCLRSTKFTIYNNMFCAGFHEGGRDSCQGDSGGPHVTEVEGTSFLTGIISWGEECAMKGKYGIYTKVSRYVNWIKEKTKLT

[2] = assay type: binding; conditions: for Loss of nonionic binding energy relative to wild-type / Kd: natural pentasaccharide; for Kd: read-out: KD,obs, I 0.04, pH 6.0, 25°C, measured directly at I 0.04 or calculated from the ionic strength dependence of KD,obs
Outline: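 Recombinant His-tagged antithrombin (~100 nM), expressed in Sf9 and Ni-NTA purified, was titrated with pentasaccharide at 25°C. Binding was followed by tryptophan fluorescence enhancement (ex 280 nm, em 340 nm). Stocks were diluted extensively. Data were fit by quadratic binding equation for KD and stoichiometry.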

[3] = biological target: factor Xa (Homo sapiens, UniProt P00742); assay type: biochemical; conditions: for k−H FXa, association rate constant of free antithrombin / k−H FXa, fractional wild-type value (in parentheses) / Enhancement of basal reactivities with both factors Xa and IXa: absence of heparin; for k−H FXa, association rate constant of free antithrombin / k−H FXa, fractional wild-type value (in parentheses) / kH FXa, association rate constant of heparin-complexed antithrombin / kH FXa, fractional wild-type value (in parentheses): 20 mM MES; for k−H FXa, association rate constant of free antithrombin / kH FXa, association rate constant of heparin-complexed antithrombin: 5 mM CaCl2, 0.1 % PEG 8000, pH 6.0, 25°C, ±S.E.; for k−H FXa, fractional wild-type value (in parentheses) / kH FXa, fractional wild-type value (in parentheses): 5 mM CaCl2, pH 6.0, 25°C; for Enhancement of basal reactivities with both factors Xa and IXa: relative to wild-type, range covers factor Xa and factor IXa; for kH FXa, association rate constant of heparin-complexed antithrombin / kH FXa, fractional wild-type value (in parentheses): natural pentasaccharide complex
Chain of factor Xa (P00742 41-179 limits assumed): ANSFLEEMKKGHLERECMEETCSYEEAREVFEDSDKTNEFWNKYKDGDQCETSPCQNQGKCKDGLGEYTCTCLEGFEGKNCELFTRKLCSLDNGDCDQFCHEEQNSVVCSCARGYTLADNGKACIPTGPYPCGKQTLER
Chain of factor Xa (P00742 235-488 limits assumed): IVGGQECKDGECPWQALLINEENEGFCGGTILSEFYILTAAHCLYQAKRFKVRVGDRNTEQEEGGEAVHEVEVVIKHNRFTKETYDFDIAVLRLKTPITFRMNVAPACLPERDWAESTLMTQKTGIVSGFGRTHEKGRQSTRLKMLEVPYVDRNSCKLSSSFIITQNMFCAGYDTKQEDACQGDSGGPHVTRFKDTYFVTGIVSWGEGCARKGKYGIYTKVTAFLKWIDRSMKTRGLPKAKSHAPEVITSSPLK

[4] = Rapid; assay type: binding; conditions: for Limiting rate constant at heparin saturation (k+2 + k−2) / 1/K2 / k+2, forward conformational activation rate constant / k−2, reverse conformational activation rate constant: natural pentasaccharide; for 1/K2 / k+2, forward conformational activation rate constant / k−2, reverse conformational activation rate constant: I 0.04, pH 6.0, 25°C; for k+2, forward conformational activation rate constant / k−2, reverse conformational activation rate constant: ±S.E.; for k−2, reverse conformational activation rate constant: possibly overestimated (conformational selection pathway)
[5] = estimated based on factor Xa reactivity enhancements

| Molecule | k−H FIXa, association rate constant of free antithrombin [1] | k−H FIXa, fractional wild-type value (in parentheses) [1] | kH FIXa, association rate constant of heparin-complexed antithrombin [1] | kH FIXa, fractional wild-type value (in parentheses) [1] | Loss of nonionic binding energy relative to wild-type [2] | Kd [2] | k−H FXa, association rate constant of free antithrombin [3] | k−H FXa, fractional wild-type value (in parentheses) [3] | Enhancement of basal reactivities with both factors Xa and IXa [3] | kH FXa, association rate constant of heparin-complexed antithrombin [3] | kH FXa, fractional wild-type value (in parentheses) [3] | Limiting rate constant at heparin saturation (k+2 + k−2) ([4]; I 0.04, pH 6, 25°C) | 1/K2 ([4]; 1/K2 = (K1/KD,obs) − 1) | k+2, forward conformational activation rate constant [4] | other results |
| --- | --- | --- | --- | --- | --- | --- | --- | --- | --- | --- | --- | --- | --- | --- | --- |
| KKM: His-tagged recombinant β-antithrombin variant with Arg129 mutated to Met | 6.9±0.4 × 10^1 M^−1s^−1 | 1.3 | 6.2±0.3 × 10^3 M^−1s^−1 | 0.62 | 17% | 0.16 nM | 1.3±0.1 × 10^3 M^−1s^−1 | 2.3 | 1.3–2.3 fold | 7.6±0.3 ×10^4 M^−1s^−1 | 0.99 | 1020 s⁻¹ | 10000 | 1020 ± 120 s⁻¹ |  |
| KKR (WT): Recombinant wild-type β-antithrombin (Asn135 mutated to Gln) with C-terminal 6XHis-tag, expressed in Sf9 insect cells | 5.4±0.4 × 10^1 M^−1s^−1 | 1 |  | 1 |  |  | 5.7±0.4 × 10^2 M^−1s^−1 | 1 |  |  | 1 |  | 6 × 10^6 | 1140 ± 110 s⁻¹ |  |
| KMR: His-tagged recombinant β-antithrombin variant with Lys125 mutated to Met | 9.6±0.6 × 10^1 M^−1s^−1 | 1.8 | 6.8±0.8 × 10^3 M^−1s^−1 | 0.68 | 24% | 0.86 nM | 1.2±0.1 × 10^3 M^−1s^−1 | 2.1 | 1.3–2.3 fold | 8.1±0.3 ×10^4 M^−1s^−1 | 1.1 | 550 to 690 s⁻¹ | 4300 | 550 ± 40 s⁻¹ |  |
| MKR: His-tagged recombinant β-antithrombin variant with Lys114 mutated to Met |  |  | 2.1±0.1 × 10^3 M^−1s^−1 | 0.21 |  | 560 nM | 2.6±0.3 × 10^2 M^−1s^−1 | 0.46 |  | 6.4±0.3 ×10^4 M^−1s^−1 | 0.83 | 40 s⁻¹ | 8^c | 17 ± 2 s⁻¹ | k+2, forward conformational activation rate constant ([4]; listed as Lys114): ~ 20 s^−1; k−2, reverse conformational activation rate constant [4]: 23±2^c s^−1 |
| B1 | 1.5±0.2 × 10^2 M^−1s^−1 | 2.8 | 3.6±0.2 × 10^3 M^−1s^−1 | 0.36 |  | 70 nM | 2.0±0.1 ×10^3 M^−1s^−1 | 3.5 | 2.8–3.5 fold | 5.6±0.4 ×10^4 M^−1s^−1 | 0.73 | 550 to 690 s⁻¹ | ~400^c | 690 ± 240 s⁻¹ | Heparin pentasaccharide binding stoichiometry [2]: ~0.5 mole heparin/mole antithrombin; k−2, reverse conformational activation rate constant [4]: 74±7^c s^−1; k−2, reverse conformational activation rate constant ([4]; listed as Lys125/Arg129): ~ 70 s^−1 |
| B2 | 2.3±0.2 × 10^1 M^−1s^−1 | 0.43 |  | 0.003 | 60% |  |  |  |  |  | 0.04 |  |  |  | Heparin-activated reactivity with factor IXa, % of wild-type [1]: 0.3% |
| B3 |  |  | 3.0±0.1 × 10^2 M^−1s^−1 | 0.03 |  | 45000 nM |  |  |  | 2.3±0.3 ×10^4 M^−1s^−1 | 0.30 |  |  |  | Heparin-activated reactivity with factor IXa, % of wild-type [1]: 3%; 1/K2 [4, 5]: ~0.5^d |
| B4 | 1.3±0.2×10^1 M^−1s^−1 | 0.24 | 2.1±0.1 × 10^3 M^−1s^−1 | 0.21 |  | 18000 nM | 3.5±0.5 ×10^2 M^−1s^−1 | 0.61 |  | 8.5±0.4 ×10^4 M^−1s^−1 | 1.1 |  |  |  | 1/K2 [4, 5]: ~10^d; Observed rate constant kobs of pentasaccharide binding, no saturable increase ([4]; over the range 0.5–20 μM heparin, I 0.04, pH 6, 25°C): ~ 60 s^−1 |
